# Measured values from ChEMBL document CHEMBL4715736, “Identification of anticancer agents based on the thieno[2,3-b]pyridine and 1H-pyrazole molecular scaffolds” (2016).
# Tests used:
# Type in all cases: functional
# Conditions in all cases: read-out: Activity
# CCRF-CEM = test: Growth inhibition of human CCRF-CEM cells assessed as cell growth at 10 uM incubated for 48 hrs by sulforhodamine B assay relative to control
# Method in brief: (§1)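 NCI Developmental Therapeutics Program NCI60 panel. Compounds that were active in the 10 µM one-dose screen went on to dose–response testing. Growth at each concentration is expressed relative to untreated control (100%). GI50 (concentration giving 50% of maximal inhibition of proliferation) and TGI (concentration giving total growth inhibition) were derived from the curves.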
# A549 = test: Growth inhibition of human A549/ATCC cells assessed as cell growth at 10 uM incubated for 48 hrs by sulforhodamine B assay relative to control; method in brief: as §1
# M14 = test: Growth inhibition of human M14 cells assessed as cell growth at 10 uM incubated for 48 hrs by sulforhodamine B assay relative to control
# Method in brief: (§2)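 Submitted to the NCI Developmental Therapeutics Program for the NCI60 human tumour cell line panel. First screen at a single 10 µM concentration. Read-out is growth relative to untreated control cells set at 100%.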
# UO-31 = test: Growth inhibition of human UO-31 cells assessed as cell growth at 10 uM incubated for 48 hrs by sulforhodamine B assay relative to control
# Method in brief: (§3)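 Run by the NCI Developmental Therapeutics Program as part of its 60-line human tumour panel. Each compound tested at a single 10 µM dose. Growth expressed as % relative to untreated control cells (100%).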
# 786-0 = test: Growth inhibition of human 786-0 cells assessed as cell growth at 10 uM incubated for 48 hrs by sulforhodamine B assay relative to control; method in brief: as §1
# IGROV-1 = test: Growth inhibition of human IGROV-1 cells assessed as cell growth at 10 uM incubated for 48 hrs by sulforhodamine B assay relative to control; method in brief: as §2
# OVCAR-8 = test: Growth inhibition of human OVCAR-8 cells assessed as cell growth at 10 uM incubated for 48 hrs by sulforhodamine B assay relative to control; method in brief: as §3
# OVCAR-5 = test: Growth inhibition of human OVCAR-5 cells assessed as cell growth at 10 uM incubated for 48 hrs by sulforhodamine B assay relative to control; method in brief: as §3
# HCC 2998 = test: Growth inhibition of human HCC 2998 cells assessed as cell growth at 10 uM incubated for 48 hrs by sulforhodamine B assay relative to control; method in brief: as §1
# LOX IMVI = test: Growth inhibition of human LOX IMVI cells assessed as cell growth at 10 uM incubated for 48 hrs by sulforhodamine B assay relative to control; method in brief: as §2
# MDA-MB-435 = test: Growth inhibition of human MDA-MB-435 cells assessed as cell growth at 10 uM incubated for 48 hrs by sulforhodamine B assay relative to control; method in brief: as §2
# OVCAR-3 = test: Growth inhibition of human OVCAR-3 cells assessed as cell growth at 10 uM incubated for 48 hrs by sulforhodamine B assay relative to control; method in brief: as §3
# DU-145 = test: Growth inhibition of human DU-145 cells assessed as cell growth at 10 uM incubated for 48 hrs by sulforhodamine B assay relative to control; method in brief: as §1
# KM12 = test: Growth inhibition of human KM12 cells assessed as cell growth at 10 uM incubated for 48 hrs by sulforhodamine B assay relative to control; method in brief: as §2
# SK-MEL-5 = test: Growth inhibition of human SK-MEL-5 cells assessed as cell growth at 10 uM incubated for 48 hrs by sulforhodamine B assay relative to control; method in brief: as §3
# SN12C = test: Growth inhibition of human SN12C cells assessed as cell growth at 10 uM incubated for 48 hrs by sulforhodamine B assay relative to control; method in brief: as §3
# NCI-H23 = test: Growth inhibition of human NCI-H23 cells assessed as cell growth at 10 uM incubated for 48 hrs by sulforhodamine B assay relative to control; method in brief: as §2
# T47D = test: Growth inhibition of human T47D cells assessed as cell growth at 10 uM incubated for 48 hrs by sulforhodamine B assay relative to control; method in brief: as §3
# SF-539 = test: Growth inhibition of human SF-539 cells assessed as cell growth at 10 uM incubated for 48 hrs by sulforhodamine B assay relative to control; method in brief: as §3
# SF-295 = test: Growth inhibition of human SF-295 cells assessed as cell growth at 10 uM incubated for 48 hrs by sulforhodamine B assay relative to control; method in brief: as §3
# HOP-62 = test: Growth inhibition of human HOP-62 cells assessed as cell growth at 10 uM incubated for 48 hrs by sulforhodamine B assay relative to control; method in brief: as §2
# RPMI-8226 = test: Growth inhibition of human RPMI-8226 cells assessed as cell growth at 10 uM incubated for 48 hrs by sulforhodamine B assay relative to control; method in brief: as §3
# UACC-62 = test: Growth inhibition of human UACC-62 cells assessed as cell growth at 10 uM incubated for 48 hrs by sulforhodamine B assay relative to control; method in brief: as §3
# HOP-92 = test: Growth inhibition of human HOP-92 cells assessed as cell growth at 10 uM incubated for 48 hrs by sulforhodamine B assay relative to control; method in brief: as §2
# SNB-19 = test: Growth inhibition of human SNB-19 cells assessed as cell growth at 10 uM incubated for 48 hrs by sulforhodamine B assay relative to control; method in brief: as §3
# UACC-257 = test: Growth inhibition of human UACC-257 cells assessed as cell growth at 10 uM incubated for 48 hrs by sulforhodamine B assay relative to control; method in brief: as §3
# HL-60(TB) = test: Growth inhibition of human HL-60(TB) cells assessed as cell growth at 10 uM incubated for 48 hrs by sulforhodamine B assay relative to control
# Method in brief: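 Screened by the NCI Developmental Therapeutics Program on its panel of 60 human tumour cell lines. Compounds were first tested at a single 10 µM dose, and compounds active there went to dose-response curves. Growth is expressed relative to untreated control (100%). GI50 (50% of maximal proliferation inhibition) and TGI (total growth inhibition) were derived from the dose-response data.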
# MDA-MB-468 = test: Growth inhibition of human MDA-MB-468 cells assessed as cell growth at 10 uM incubated for 48 hrs by sulforhodamine B assay relative to control; method in brief: as §2
# RXF 393 = test: Growth inhibition of human RXF 393 cells assessed as cell growth at 10 uM incubated for 48 hrs by sulforhodamine B assay relative to control; method in brief: as §3
# A498 = test: Growth inhibition of human A498 cells assessed as cell growth at 10 uM incubated for 48 hrs by sulforhodamine B assay relative to control; method in brief: as §1
# MOLT-4 = test: Growth inhibition of human MOLT-4 cells assessed as cell growth at 10 uM incubated for 48 hrs by sulforhodamine B assay relative to control; method in brief: as §2
# MDA-MB-231 = test: Growth inhibition of human MDA-MB-231 cells assessed as cell growth at 10 uM incubated for 48 hrs by sulforhodamine B assay relative to control; method in brief: as §2
# U-251 = test: Growth inhibition of human U-251 cells assessed as cell growth at 10 uM incubated for 48 hrs by sulforhodamine B assay relative to control; method in brief: as §3
SMILES,growth at 10 µM (CCRF-CEM) [%],growth at 10 µM (A549) [%],growth at 10 µM (M14) [%],growth at 10 µM (UO-31) [%],growth at 10 µM (786-0) [%],growth at 10 µM (IGROV-1) [%],growth at 10 µM (OVCAR-8) [%],growth at 10 µM (OVCAR-5) [%],growth at 10 µM (HCC 2998) [%],growth at 10 µM (LOX IMVI) [%],growth at 10 µM (MDA-MB-435) [%],growth at 10 µM (OVCAR-3) [%],growth at 10 µM (DU-145) [%],growth at 10 µM (KM12) [%],growth at 10 µM (SK-MEL-5) [%],growth at 10 µM (SN12C) [%],growth at 10 µM (NCI-H23) [%],growth at 10 µM (T47D) [%],growth at 10 µM (SF-539) [%],growth at 10 µM (SF-295) [%],other results
CC(=O)c1cccc(NC(=O)c2sc3nc4c(cc3c2N)C(=O)CCC4)c1,99.7,92.8,100,99.7,97,96.2,101,106,97.7,106,66.8,120,108,95.2,96,109,98.8,93.8,101,90.8,growth at 10 µM (HOP-62): 97.9%; growth at 10 µM (RPMI-8226): 92.7%; growth at 10 µM (UACC-62): 98.4%; growth at 10 µM (HOP-92): 92.8%; growth at 10 µM (SNB-19): 99.5%; growth at 10 µM (UACC-257): 99.3%; growth at 10 µM (HL-60(TB)): 102%; growth at 10 µM (MDA-MB-468): 82.8%; growth at 10 µM (RXF 393): 104%; growth at 10 µM (A498): 86.9%; growth at 10 µM (MOLT-4): 107%; growth at 10 µM (MDA-MB-231): 100%
CC(C)N1CCc2nc3sc(C(=O)Nc4ccccc4)c(N)c3cc2C1,100,89.8,108,87.8,108,100,95.9,90.2,110,102,94,108,110,101,95,106,97.9,91.7,93,105,growth at 10 µM (U-251): 92.7%; growth at 10 µM (HOP-62): 94.1%; growth at 10 µM (RPMI-8226): 98.2%; growth at 10 µM (UACC-62): 103%; growth at 10 µM (HOP-92): 55.6%; growth at 10 µM (SNB-19): 105%; growth at 10 µM (UACC-257): 95.1%; growth at 10 µM (HL-60(TB)): 98.4%; growth at 10 µM (MDA-MB-468): 95.6%; growth at 10 µM (RXF 393): 102%; growth at 10 µM (A498): 67.5%; growth at 10 µM (MOLT-4): 106%; growth at 10 µM (MDA-MB-231): 95.2%
Nc1c(C(=O)N(c2ccccc2)c2ccccc2)sc2nc3c(cc12)C(=O)CCC3,96.1,90.2,94.2,87,104,103,105,130,116,94.3,110,107,68.6,79,102,101,101,99.5,81.7,107,growth at 10 µM (HOP-62): 99.3%; growth at 10 µM (RPMI-8226): 94.8%; growth at 10 µM (UACC-62): 109%; growth at 10 µM (HOP-92): 103%; growth at 10 µM (SNB-19): 104%; growth at 10 µM (UACC-257): 106%; growth at 10 µM (HL-60(TB)): 105%; growth at 10 µM (MDA-MB-468): 106%; growth at 10 µM (RXF 393): 111%; growth at 10 µM (A498): 76.3%; growth at 10 µM (MOLT-4): 102%; growth at 10 µM (MDA-MB-231): 85.9%
CC(=O)c1ccc2c(N)c(C(=O)Nc3ccccc3)sc2n1,101,89,109,103,97.9,113,100,113,106,105,106,119,107,110,98.5,110,99.2,93.7,97,108,growth at 10 µM (HOP-62): 102%; growth at 10 µM (RPMI-8226): 89%; growth at 10 µM (UACC-62): 115%; growth at 10 µM (HOP-92): 74%; growth at 10 µM (SNB-19): 105%; growth at 10 µM (UACC-257): 102%; growth at 10 µM (HL-60(TB)): 108%; growth at 10 µM (MDA-MB-468): 87.4%; growth at 10 µM (RXF 393): 100%; growth at 10 µM (A498): 70.3%; growth at 10 µM (MOLT-4): 107%; growth at 10 µM (MDA-MB-231): 112%
